The target in test [1] is SIRT6 (Homo sapiens, UniProt Q8N6T7). As to the kind of experiment: In vitro nucleosome deacetylation assay. In kind it is biochemical. To be noted: Western blot. In a few lines:
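Nucleosomes were isolated from HeLa cells and deacetylated in vitro by SIRT6 in the presence of NAD+. H3K9Ac and H3K18Ac were detected by Western blot.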
For orientation: In western blotting, separated proteins are transferred to a membrane and probed.

The target in test [2] is HDAC2 (Homo sapiens, UniProt Q92769). Description: HDACs selectivity assay. The format is biochemical. In a few lines: (§1)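 Enzyme selectivity panel was run by an outside contract lab to its standard assay protocols. IC50 values came from dose–response fitting of the data points. Each experiment was done independently at least three times.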
For test [3], the target named is HDAC3 (Homo sapiens, UniProt O15379). As to the kind of experiment: HDACs selectivity assay. The format is biochemical. The gist of the method:
as §1

Test [4] deals with T1, HDAC10 (Homo sapiens, UniProt Q969S8).
T1 sequence (Q969S8 1-669): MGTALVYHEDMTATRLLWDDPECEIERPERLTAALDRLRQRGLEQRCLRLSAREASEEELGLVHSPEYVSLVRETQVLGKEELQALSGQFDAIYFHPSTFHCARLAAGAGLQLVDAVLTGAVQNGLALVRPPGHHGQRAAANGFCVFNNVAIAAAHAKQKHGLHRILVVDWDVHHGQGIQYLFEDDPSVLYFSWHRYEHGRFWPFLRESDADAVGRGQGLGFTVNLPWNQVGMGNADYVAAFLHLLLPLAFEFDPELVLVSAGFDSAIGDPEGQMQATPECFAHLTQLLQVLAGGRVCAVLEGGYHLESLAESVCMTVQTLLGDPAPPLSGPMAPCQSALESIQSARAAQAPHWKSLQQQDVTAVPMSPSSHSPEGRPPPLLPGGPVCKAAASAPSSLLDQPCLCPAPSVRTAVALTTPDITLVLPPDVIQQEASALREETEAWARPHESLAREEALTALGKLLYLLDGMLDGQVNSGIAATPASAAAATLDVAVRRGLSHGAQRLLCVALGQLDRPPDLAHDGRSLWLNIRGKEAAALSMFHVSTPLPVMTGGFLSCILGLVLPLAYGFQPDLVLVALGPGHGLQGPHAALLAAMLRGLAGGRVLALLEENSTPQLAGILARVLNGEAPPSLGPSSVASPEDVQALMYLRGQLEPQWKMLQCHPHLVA
Description: HDACs selectivity assay. In kind it is biochemical. In a few lines:
as §1

Test [5] deals with T2, SIRT2 (Homo sapiens, UniProt Q8IXJ6).
T2 sequence (Q8IXJ6 1-389): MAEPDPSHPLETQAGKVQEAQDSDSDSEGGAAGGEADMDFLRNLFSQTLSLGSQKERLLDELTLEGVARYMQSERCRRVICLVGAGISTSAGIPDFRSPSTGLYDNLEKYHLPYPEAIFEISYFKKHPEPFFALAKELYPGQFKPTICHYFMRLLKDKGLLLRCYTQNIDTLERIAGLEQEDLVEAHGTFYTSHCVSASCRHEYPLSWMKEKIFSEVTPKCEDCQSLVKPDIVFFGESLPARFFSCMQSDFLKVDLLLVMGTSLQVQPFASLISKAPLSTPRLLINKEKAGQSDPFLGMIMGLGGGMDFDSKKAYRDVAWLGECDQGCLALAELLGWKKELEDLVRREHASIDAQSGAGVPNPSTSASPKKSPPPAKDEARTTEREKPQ
Description: HDACs selectivity assay. The format is biochemical.

Test [6] concerns the target T3, SIRT3 (Homo sapiens, UniProt Q9NTG7).
T3 sequence (Q9NTG7 1-399): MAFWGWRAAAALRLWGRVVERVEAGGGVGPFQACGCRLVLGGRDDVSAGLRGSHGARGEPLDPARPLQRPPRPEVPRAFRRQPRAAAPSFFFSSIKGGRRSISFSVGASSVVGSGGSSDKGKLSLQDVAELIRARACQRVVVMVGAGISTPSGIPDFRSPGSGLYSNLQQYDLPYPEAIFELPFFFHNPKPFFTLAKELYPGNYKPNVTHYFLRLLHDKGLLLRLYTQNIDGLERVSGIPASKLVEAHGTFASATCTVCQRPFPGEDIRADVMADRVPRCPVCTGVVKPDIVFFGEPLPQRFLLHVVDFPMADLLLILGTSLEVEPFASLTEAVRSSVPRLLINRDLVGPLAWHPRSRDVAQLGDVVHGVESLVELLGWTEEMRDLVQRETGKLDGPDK
Description: HDACs selectivity assay. In kind it is biochemical. The gist of the method:
as §1

Test [7] concerns the target T4, full-length SIRT7 (Homo sapiens, UniProt Q9NRC8).
T4 sequence (Q9NRC8 1-400): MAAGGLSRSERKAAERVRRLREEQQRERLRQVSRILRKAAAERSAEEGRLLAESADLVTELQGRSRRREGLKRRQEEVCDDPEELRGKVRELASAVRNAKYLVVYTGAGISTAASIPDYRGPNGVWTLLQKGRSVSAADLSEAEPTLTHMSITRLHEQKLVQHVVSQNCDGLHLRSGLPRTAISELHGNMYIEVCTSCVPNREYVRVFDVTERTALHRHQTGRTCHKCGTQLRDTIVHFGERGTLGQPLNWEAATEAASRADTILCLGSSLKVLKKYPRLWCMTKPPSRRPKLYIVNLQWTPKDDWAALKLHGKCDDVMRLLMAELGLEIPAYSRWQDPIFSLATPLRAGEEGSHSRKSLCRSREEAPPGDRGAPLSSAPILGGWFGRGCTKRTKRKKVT
Description: Selectivity FDL deacetylation assay. The format is biochemical.

Test [8] relates to BXPC-3 cells. Description: Western blot of SIRT6 substrates H3K9Ac, H3K18Ac, H3K56Ac. In kind it is cell-based. To be noted: BXPC-3, indicated doses of JYQ-42 for 24 h. The gist of the method: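 BXPC-3 cells were grown in RPMI1640 and MiaPaCa-2 cells in DMEM, each with 10% FBS and penicillin/streptomycin, at 37 °C under 5% CO2. Both lines were STR-verified. Cells took test compound at 0, 10, 20 or 40 μmol/L for 24 or 48 h and were lysed in 1× SDS loading buffer. Proteins were separated on 12% SDS-PAGE and transferred to PVDF. Blocking used Tris-NaCl pH 7.5 with Tween-20 and 5% milk. Detection was chemiluminescent (HRP), with β-actin as loading control.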

Test [9] relates to BXPC-3 cells. Description: Migration assay with xCELLigence RTCA-DP. To be noted: 5, 10, 20 μmol/L, effect even at 5 μmol/L. In kind it is cell-based.
For test [10], the system named is BXPC-3 cells. As to the kind of experiment: Proliferation assay. In kind it is cell-based. To be noted: BXPC-3, up to 20 μmol/L, 48 h, CCK-8.
In test [11] the test system is MiaPaCa-2 cells. As to the kind of experiment: Proliferation assay. In kind it is cell-based. To be noted: MiaPaCa-2, up to 20 μmol/L, 48 h, CCK-8.
Test [12] has as its system BXPC-3 cells. As to the kind of experiment: Q-PCR for SIRT6, IL6, IL8 and TNF-α mRNA. The format is cell-based. To be noted: BXPC-3, 10, 20, 40 μmol/L, 24 h, qPCR. A general note: In qPCR the cycle at which signal appears reflects the starting amount.

A value given as a limit tells only on which side of the number the result lay.

Sequence of SIRT6 (Q8N6T7 whole entry): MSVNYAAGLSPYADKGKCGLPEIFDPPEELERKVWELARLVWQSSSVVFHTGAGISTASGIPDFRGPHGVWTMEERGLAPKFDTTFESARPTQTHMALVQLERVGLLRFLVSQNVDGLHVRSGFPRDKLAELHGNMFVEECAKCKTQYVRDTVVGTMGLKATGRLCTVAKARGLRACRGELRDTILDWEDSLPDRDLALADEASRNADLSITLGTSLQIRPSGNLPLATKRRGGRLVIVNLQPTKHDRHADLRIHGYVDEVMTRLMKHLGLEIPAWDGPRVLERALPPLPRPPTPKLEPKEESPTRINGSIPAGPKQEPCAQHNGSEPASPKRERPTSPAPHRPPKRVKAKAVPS
Sequence of HDAC2 (Q92769 whole entry): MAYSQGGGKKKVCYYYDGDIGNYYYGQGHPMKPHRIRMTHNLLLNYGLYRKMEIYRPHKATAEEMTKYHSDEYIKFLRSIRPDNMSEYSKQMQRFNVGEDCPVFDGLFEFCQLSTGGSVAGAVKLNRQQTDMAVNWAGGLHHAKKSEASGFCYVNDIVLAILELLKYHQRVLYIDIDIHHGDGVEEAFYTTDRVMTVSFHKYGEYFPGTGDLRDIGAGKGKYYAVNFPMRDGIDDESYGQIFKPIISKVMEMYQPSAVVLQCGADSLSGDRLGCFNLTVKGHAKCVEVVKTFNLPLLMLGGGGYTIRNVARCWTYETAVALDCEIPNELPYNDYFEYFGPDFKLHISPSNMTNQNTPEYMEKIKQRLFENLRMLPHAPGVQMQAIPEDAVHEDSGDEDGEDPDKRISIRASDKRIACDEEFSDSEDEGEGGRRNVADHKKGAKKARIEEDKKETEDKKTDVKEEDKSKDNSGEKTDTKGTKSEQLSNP
Sequence of HDAC3 (O15379 whole entry): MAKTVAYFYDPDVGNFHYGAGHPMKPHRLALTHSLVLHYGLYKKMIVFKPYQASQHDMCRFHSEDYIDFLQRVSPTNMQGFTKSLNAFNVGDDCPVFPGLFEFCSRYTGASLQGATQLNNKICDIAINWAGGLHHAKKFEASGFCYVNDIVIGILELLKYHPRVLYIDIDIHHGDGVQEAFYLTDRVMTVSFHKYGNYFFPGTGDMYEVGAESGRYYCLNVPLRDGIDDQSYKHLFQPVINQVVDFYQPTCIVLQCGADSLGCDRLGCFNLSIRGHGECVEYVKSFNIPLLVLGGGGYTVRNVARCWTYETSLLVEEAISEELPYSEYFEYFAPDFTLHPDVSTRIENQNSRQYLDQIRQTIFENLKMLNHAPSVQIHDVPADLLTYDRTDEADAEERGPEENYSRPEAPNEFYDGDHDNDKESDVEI
Sequence of HDAC3 (Q9Y618 395-489 partner limits assumed): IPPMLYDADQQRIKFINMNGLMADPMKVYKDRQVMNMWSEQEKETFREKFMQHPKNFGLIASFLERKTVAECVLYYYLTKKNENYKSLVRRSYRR

As to `Nc1nonc1-n1cc(C(=O)N/N=C/c2cc(Cl)cc(C(F)(F)F)c2)nn1` [JYQ-42], the “inhibition of SIRT6 deacetylase activity on nucleosomes” value in test [1] (0.5 μmol/L) is reported as “inhibit the deacetylase activity of SIRT6 significantly”; in [1] (1 μmol/L), “completely/totally inhibited”. The IC50 – broadly, the concentration at which inhibition is half-maximal – in test [2] is greater than 100 µM; in [3], greater than 100 µM; in [4], greater than 100 µM; in [5] it was 87.2 ± 1.1 µM; in [6] it was greater than 100 µM; in [7], greater than 100 µM. The “inhibition ratio at 50 μmol/L (SIRT2)” value in test [5] (50 μmol/L) is 38.6%. The “SIRT2 IC50 relative to that of SIRT6” value in test [5] (IC50 SIRT2 / IC50 SIRT6) is reported as “approximately 37 fold”. Also, the Effect result in test [5] (SIRT2) is “Inhibition”. Moreover, the “levels of H3K9Ac, H3K18Ac and H3K56Ac” value in [8] is “increased the levels of H3K9Ac, H3K18Ac and H3K56Ac in a dose-dependent manner”. In [9], the “migration of pancreatic cancer cells (RTCA cell index)” value is given as “dramatically attenuated”. The cell growth result in test [10] and in [11] was “no significant impact on cell growth” each time. The “mRNA level of SIRT6” value in test [12] was “not significantly changed”.

The record behind these values is PMC8897208 (Acta Pharmaceutica Sinica. B, 2021).
